Test results taken from ChEMBL document CHEMBL1142725, “Synthesis and discovery of pyrazine-pyridine biheteroaryl as a novel series of potent vascular endothelial growth factor receptor-2 inhibitors” (J Med Chem, 2005).
Blank lines part the entries; values can stand above or below the compound they belong to.

Key:
[1] = target: Cyclin-dependent kinase 1 (Homo sapiens, UniProt P06493); assay: Inhibition of human cyclin-dependent kinase 1
[2] = target: Vascular endothelial growth factor receptor 2 (Homo sapiens, UniProt P35968); assay: Inhibition of human vascular endothelial growth factor receptor 2
Vascular endothelial growth factor receptor 2, sequence (P35968 whole entry): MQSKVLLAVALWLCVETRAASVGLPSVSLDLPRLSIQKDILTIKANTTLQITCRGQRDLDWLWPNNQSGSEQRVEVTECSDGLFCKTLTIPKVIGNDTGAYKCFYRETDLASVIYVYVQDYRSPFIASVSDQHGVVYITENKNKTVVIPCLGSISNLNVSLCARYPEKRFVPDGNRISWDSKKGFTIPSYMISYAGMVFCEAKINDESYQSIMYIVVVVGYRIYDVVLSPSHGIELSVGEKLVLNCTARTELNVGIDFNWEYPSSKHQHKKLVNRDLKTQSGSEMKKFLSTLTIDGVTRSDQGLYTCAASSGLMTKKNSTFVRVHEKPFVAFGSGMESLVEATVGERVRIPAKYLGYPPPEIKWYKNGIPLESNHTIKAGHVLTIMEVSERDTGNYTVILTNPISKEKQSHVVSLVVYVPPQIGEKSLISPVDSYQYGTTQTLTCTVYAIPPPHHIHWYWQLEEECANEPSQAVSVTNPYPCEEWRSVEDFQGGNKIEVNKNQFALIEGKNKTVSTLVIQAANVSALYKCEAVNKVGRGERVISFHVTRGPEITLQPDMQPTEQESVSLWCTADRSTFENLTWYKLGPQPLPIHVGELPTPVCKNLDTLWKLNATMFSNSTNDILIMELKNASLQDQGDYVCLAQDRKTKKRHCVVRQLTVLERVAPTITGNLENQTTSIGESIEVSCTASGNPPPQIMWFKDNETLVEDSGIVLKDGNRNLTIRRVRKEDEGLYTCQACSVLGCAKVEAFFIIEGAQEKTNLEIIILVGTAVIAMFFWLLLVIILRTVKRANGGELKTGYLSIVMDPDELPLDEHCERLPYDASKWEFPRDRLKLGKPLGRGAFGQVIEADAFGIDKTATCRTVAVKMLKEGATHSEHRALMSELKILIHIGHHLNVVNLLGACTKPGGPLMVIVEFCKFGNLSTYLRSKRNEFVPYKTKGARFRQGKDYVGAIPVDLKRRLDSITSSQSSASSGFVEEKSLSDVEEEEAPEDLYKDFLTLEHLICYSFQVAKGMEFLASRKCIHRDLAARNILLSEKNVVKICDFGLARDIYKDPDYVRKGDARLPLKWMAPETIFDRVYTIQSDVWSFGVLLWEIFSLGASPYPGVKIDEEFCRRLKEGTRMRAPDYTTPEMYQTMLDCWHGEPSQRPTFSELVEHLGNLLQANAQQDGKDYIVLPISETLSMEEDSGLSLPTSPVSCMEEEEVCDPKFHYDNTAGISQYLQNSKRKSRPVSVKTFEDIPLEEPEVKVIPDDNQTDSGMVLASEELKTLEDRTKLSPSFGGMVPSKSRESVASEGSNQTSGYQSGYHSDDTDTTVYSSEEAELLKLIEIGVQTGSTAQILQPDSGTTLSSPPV

[3] = target: Fibroblast growth factor receptor 2 (Homo sapiens, UniProt P21802); assay: Inhibition of fibroblast growth factor receptor 2
[4] = target: Protein kinase C beta type (Homo sapiens, UniProt P05771); assay: Inhibition of protein kinase C beta 2
Protein kinase C beta type, sequence (P05771 whole entry): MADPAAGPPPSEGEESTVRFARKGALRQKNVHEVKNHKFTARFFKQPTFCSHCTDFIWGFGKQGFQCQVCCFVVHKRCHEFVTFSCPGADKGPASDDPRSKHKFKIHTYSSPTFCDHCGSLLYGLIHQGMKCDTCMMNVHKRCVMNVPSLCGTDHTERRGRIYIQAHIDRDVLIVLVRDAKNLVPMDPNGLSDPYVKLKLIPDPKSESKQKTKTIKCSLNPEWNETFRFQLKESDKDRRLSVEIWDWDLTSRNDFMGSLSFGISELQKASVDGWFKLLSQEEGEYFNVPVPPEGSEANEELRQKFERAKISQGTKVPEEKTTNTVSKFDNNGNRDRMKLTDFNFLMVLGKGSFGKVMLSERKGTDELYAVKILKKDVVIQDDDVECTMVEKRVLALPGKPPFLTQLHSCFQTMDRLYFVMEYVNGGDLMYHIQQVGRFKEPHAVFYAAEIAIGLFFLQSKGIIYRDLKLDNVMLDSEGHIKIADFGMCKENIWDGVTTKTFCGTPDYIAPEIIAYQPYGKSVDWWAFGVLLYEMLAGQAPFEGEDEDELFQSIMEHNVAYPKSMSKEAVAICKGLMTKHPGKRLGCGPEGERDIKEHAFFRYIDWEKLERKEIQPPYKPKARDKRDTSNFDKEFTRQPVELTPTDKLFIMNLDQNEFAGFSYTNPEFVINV

[5] = target: Protein kinase C gamma type (Homo sapiens, UniProt P05129); assay: Inhibition of protein kinase C gamma
Casein kinase II = Casein kinase II (Homo sapiens, UniProt P19784+P67870+P68400); assay: Inhibition of casein kinase II; assay type: protein-complex assay
Casein kinase II, sequence (P67870 whole entry): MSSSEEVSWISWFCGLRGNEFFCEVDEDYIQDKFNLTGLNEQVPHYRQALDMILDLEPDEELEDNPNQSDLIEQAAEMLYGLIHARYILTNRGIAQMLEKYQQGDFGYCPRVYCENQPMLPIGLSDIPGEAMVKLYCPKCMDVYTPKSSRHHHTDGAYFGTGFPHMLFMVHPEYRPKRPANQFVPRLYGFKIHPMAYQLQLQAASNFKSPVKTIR
Casein kinase II, sequence (P68400 whole entry): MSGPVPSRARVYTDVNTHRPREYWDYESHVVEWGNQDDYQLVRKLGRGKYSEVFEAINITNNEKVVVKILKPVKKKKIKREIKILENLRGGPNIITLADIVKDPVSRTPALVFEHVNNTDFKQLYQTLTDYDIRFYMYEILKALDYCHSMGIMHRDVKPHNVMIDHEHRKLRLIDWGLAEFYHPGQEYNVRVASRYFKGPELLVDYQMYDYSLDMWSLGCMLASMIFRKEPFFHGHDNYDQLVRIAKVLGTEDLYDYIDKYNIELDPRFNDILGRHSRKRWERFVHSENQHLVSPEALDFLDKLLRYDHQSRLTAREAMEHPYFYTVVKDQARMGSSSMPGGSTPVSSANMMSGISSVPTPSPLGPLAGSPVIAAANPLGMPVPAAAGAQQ
Casein kinase II, sequence (P19784 whole entry): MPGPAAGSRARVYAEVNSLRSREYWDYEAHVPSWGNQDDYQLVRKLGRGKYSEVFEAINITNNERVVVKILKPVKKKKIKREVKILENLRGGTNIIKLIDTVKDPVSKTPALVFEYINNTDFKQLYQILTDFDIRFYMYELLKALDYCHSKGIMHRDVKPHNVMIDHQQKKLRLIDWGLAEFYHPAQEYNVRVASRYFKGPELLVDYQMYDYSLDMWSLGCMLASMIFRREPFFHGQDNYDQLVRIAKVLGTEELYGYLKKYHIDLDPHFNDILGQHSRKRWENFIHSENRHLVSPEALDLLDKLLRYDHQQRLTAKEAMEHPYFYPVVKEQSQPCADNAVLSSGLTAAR

HeLa = assay: Inhibitory concentration against Proliferation of HeLa cells (cervical adenocarcinoma); assay type: functional, cell-based; details: Homo sapiens
Summary of the method: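 HeLa cells grown in MEM with 0.1 mM nonessential amino acids, 1 mM pyruvate, 2 mM L-glutamine and 10% FCS at 37 °C, 5% CO2. Seeded in scintillating microplates in complete medium and incubated 24 h. Compound added for 24 h, then 0.2 µCi methyl-[14C]thymidine per well for a further 24 h.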

[6] = target: cAMP-dependent protein kinase (PKA) (Homo sapiens, UniProt P22694+P17612+P22612); assay: Inhibition of protein kinase A; assay type: protein assay
[7] = target: Mitogen-activated protein kinase 1 (Homo sapiens, UniProt P28482); assay: Inhibition of mitogen activated protein kinase (ERK2)
Mitogen-activated protein kinase 1, sequence (P28482 whole entry): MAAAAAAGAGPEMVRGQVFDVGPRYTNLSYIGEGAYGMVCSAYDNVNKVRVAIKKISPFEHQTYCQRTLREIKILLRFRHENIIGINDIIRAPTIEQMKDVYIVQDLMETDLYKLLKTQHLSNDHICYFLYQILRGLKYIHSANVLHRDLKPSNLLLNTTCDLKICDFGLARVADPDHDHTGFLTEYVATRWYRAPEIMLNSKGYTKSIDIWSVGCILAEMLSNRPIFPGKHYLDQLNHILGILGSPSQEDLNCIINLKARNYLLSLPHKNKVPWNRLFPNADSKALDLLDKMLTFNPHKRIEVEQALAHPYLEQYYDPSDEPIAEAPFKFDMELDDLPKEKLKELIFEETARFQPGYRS

[8] = target: Vascular endothelial growth factor receptor (Homo sapiens, UniProt P17948+P35916+P35968); assay: Inhibition of VEGF-stimulated human umbilical vein endothelial cell proliferation; assay type: functional, cell-based
Summary of the method: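 HUVEC trypsinized and seeded in F-12K with 0.2% heat-inactivated FBS, stimulated with 2 ng/well VEGF with or without compound. BrdU added 24 h after VEGF, then incubated another 20-24 h. Incorporation read by BrdU cell-proliferation ELISA.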

[9] = target: Cyclin-dependent kinase 4 (Homo sapiens, UniProt P11802); assay: Inhibition of cyclin-dependent kinase 4
Cyclin-dependent kinase 4, sequence (P11802 whole entry): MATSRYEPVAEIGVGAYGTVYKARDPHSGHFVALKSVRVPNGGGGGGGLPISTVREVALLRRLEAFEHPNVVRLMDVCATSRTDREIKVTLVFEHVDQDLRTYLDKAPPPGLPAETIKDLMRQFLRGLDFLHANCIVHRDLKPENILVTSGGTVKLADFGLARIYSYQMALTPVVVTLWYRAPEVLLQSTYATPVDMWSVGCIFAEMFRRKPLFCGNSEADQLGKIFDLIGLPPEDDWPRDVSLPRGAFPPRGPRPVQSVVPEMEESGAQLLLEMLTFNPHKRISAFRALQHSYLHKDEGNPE

Cyclin-dependent kinase 1, sequence (P06493 whole entry): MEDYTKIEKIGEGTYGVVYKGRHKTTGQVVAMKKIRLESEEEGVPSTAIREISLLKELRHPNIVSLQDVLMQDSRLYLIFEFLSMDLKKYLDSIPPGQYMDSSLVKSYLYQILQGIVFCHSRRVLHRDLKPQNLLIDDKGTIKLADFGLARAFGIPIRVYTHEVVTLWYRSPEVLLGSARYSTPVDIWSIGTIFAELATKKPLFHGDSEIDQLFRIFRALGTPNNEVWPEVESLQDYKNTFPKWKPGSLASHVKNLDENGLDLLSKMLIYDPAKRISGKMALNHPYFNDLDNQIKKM

Structure (SMILES): OCCCNc1cccc(-c2cncc(Nc3cccc(Cl)c3)n2)n1
- IC50 [1]: > 10 µM
- IC50 [2]: > 10 µM

Structure (SMILES): OCCCNc1cncc(-c2ncc(Nc3cccc(Cl)c3)cn2)c1
- IC50 [1]: > 10 µM
- IC50 [2]: > 10 µM

Structure (SMILES): OCCCNc1cncc(-c2cncc(Nc3cccc(Cl)c3)n2)c1
- IC50 [3]: 0.21 µM
- IC50 [4]: > 10 µM
- IC50 [5]: > 10 µM
- IC50 (Casein kinase II): > 10 µM
- IC50 (HeLa): > 10 µM
- IC50 [6]: > 10 µM
- IC50 [7]: > 10 µM
- IC50 [8]: 0.005 µM
- IC50 [9]: > 10 µM
- IC50 [2]: 0.084 µM

Structure (SMILES): OCCCNc1ccc(-c2cncc(Nc3cccc(Cl)c3)n2)nc1
- IC50 [1]: > 10 µM
- IC50 [2]: > 10 µM

Structure (SMILES): OCCCNc1cncc(-c2cncc(Nc3cccc(Cl)c3)n2)n1
- IC50 [1]: > 10 µM
- IC50 [2]: 0.497 µM

Structure (SMILES): OCCCNc1ncc(-c2cncc(Nc3cccc(Cl)c3)n2)o1
- IC50 [1]: > 10 µM
- IC50 [2]: 2.11 µM

Structure (SMILES): OCCCNc1cncc(-c2cnc(Nc3cccc(Cl)c3)cn2)c1
- IC50 [1]: > 10 µM
- IC50 [2]: > 10 µM

Structure (SMILES): OCCCNc1ccc(-c2ncncc2Nc2cccc(Cl)c2)cn1
- IC50 [1]: > 10 µM
- IC50 [2]: > 10 µM

Further compounds by falling IC50 [1], results first:

- IC50 [1]: 8.08 µM
- IC50 [2]: 0.708 µM
Structure (SMILES): OCCCNc1ncc(-c2cncc(Nc3cccc(Cl)c3)n2)s1

- IC50 [1]: 2.4 µM
- IC50 [2]: > 10 µM
Structure (SMILES): OCCCNc1cncc(-c2cc(Nc3cccc(Cl)c3)ncn2)c1

- IC50 [1]: 2.22 µM
- IC50 [2]: 0.761 µM
Structure (SMILES): OCCCNc1cnccc1-c1cncc(Nc2cccc(Cl)c2)n1

- IC50 [1]: 0.5 µM
- IC50 [2]: 0.5 µM
Structure (SMILES): OCCCNc1cc(-c2cncc(Nc3cccc(Cl)c3)n2)ccn1

- IC50 [1]: 0.017 µM
Structure (SMILES): OCCCNc1cc(-c2ccnc(Nc3cccc(Cl)c3)n2)ccn1
